Where two headings read alike, the source gives them in different places.

The text below walks through data of PMC7174984 (Bioconjugate chemistry, 2020).

In data set [1] the target is T1, HSA (Homo sapiens, UniProt P02768). The experiment in a line: UV-vis/fluorescence spectroscopy of dye interaction with albumin. The data set is classed as binding. As to conditions: for formation of noncovalent adduct with albumin: UV absorbance maximum shift on mixing with HSA or serum.
Data set [2] in a line: Biodistribution in resected tumors and organs at 48 h post-injection. As to conditions: 25 nmol iv, tumors and organs resected 48 h post-injection. Format: in vivo, C57Bl/6 mice. In outline:
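Tumor-bearing C57Bl/6 mice (subcutaneous E0771) anesthetized with ketamine (100 mg/kg) and xylazine (10 mg/kg), abdomen opened by midline incision; 25 nmol test compound in 10% BSA given iv. Imaged at 48 h with intraoperative NIR system (760 nm excitation, 4 mW/cm²; 800 nm emission). ROI signal/background ratio over organs or tumor; at least 3 animals; one-way ANOVA with Tukey test; mean ± s.d.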

The test system of data set [3] is HepG2 cells. The experiment in a line: Cellular uptake of dyes into HepG2 liver cancer cells. The data set is classed as cell-based. As to conditions: compared with MDA-MB-231 data. The method in brief: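 HepG2 cells kept in DMEM with 10% FBS at 37 °C and 5% CO₂, passaged at 70% confluency. Live-cell dye uptake imaged by confocal microscopy with a 20×/0.75 water objective; NIR excitation at 670 nm, detection at 716−789 nm.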

Data set [4] concerns OATP1B3. As to conditions: PC-3 prostate cancer xenograft; cited from earlier work.
Data set [5] concerns MDA-MB-231 cells. The experiment in a line: BSA-FITC and dye colocalization by confocal microscopy. Format: cell-based, Human. The method in brief:
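50,000 MDA-MB-231 cells (grown in DMEM/10% FBS, 37 °C, 5% CO₂) incubated with test dye (10 μM) and equimolar BSA-FITC, either mixed just before use, preincubated 24 h, or added with BSA-FITC whose Cys34 was blocked by 24 h 6-maleimidohexanoic acid pretreatment. Cells then washed twice with PBS and imaged confocally (NIR: 670 nm excitation, 716−789 nm; FITC: 490 nm excitation, 500−589 nm). Pearson coefficient computed.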

For data set [6], the system named is subcutaneous triple negative breast tumors (E0771). The data set is classed as in vivo, C57Bl/6 mice. As to conditions: 25 nmol iv. The method in brief: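 Female C57Bl/6 mice, 6 wk old (20−30 g), inoculated subcutaneously in left flank with 5 × 10⁶ E0771 cells in PBS. 25 nmol test compound in 10% BSA given iv; NIR imaging (760 nm excitation, 4 mW/cm²) at 0.5, 1, 2, 4, 24 and 48 h. TBR = tumor fluorescence over nearby healthy tissue; at least 3 animals per time point; mean ± s.d.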

Data set [7] deals with OATP1B3. The conditions noted are these: ARCePE prostate cancer xenograft; cited from earlier work.
A short description of data set [8]: Pharmacokinetics, clearance and urinary excretion. Format: in vivo, CD-1 mice. As to conditions: 25 nmol iv. The method in brief:
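Healthy CD-1 mice (25 g) dosed iv with 25 nmol test compound in saline with 10% BSA. Blood taken at 0, 10, 30, 60, 120, 180, 240 and 300 min, spun 3000 rpm for 20 min; plasma fluorescence read by NIR imaging. For excretion, male mice had the penis ligated before dosing and were killed at 4 h; urine fluorescence read by spectrophotometer.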

Data set [9] concerns MDA-MB-231 cells. Briefly: Cellular uptake of dyes, blocking experiment. The data set is classed as cell-based, Human. As to conditions: for effect of BSA added to SFM on cellular uptake: BSA only in the media, FACS; for effect of serum on cellular uptake: media with 10% FBS versus serum free media; for effect of BSP on cellular uptake in SFM: 250 μM BSP. The method in brief:
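MDA-MB-231 cells (50,000) seeded in serum medium overnight, then starved 4 h in serum-free medium. Groups: no serum (reference), 10% FBS, and 250 μM BSP preblock for 5 min with or without serum. Test compound added for 30 min, then washed. Read by confocal (670 nm excitation) or by FACS after enzyme-free detachment (633 nm excitation, 750/45 emission). Separate arms used DMOG 24 h beforehand for hypoxia, or BSA alone in medium.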

Data set [10] addresses T1, HSA. The conditions noted are these: absorption maxima red-shifted in presence of albumin; cited from earlier work.
Data set [11] relates to albumin. As to conditions: cited from earlier work.

T1 sequence (P02768 25-609): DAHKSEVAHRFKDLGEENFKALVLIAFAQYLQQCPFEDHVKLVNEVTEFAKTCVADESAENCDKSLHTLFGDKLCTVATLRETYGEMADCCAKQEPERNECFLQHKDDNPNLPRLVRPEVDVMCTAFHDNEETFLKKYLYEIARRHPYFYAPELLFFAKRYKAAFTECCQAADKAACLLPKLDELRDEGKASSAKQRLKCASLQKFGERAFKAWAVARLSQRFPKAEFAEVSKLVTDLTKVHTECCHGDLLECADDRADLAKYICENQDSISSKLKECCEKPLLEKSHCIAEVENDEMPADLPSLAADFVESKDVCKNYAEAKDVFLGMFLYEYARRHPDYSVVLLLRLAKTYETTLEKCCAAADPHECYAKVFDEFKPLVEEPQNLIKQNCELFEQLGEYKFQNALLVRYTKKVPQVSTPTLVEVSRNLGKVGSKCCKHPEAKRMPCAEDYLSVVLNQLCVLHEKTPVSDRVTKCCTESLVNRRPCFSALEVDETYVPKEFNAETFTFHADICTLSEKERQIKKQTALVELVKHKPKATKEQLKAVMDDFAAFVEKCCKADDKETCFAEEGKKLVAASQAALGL

For the compound `CC1(C)C(/C=C/C2=C(Cl)C(=C/C=C3\N(CCCCCC(=O)O)c4ccccc4C3(C)C)/CCC2)=[N+](CCCCCC(=O)O)c2ccccc21` [1-Cl], the “formation of noncovalent adduct with albumin” value (from here on “formation”) in data set [1] is recorded as “form a non-covalent adduct with albumin”. Also, the “displacement of dye from albumin by BSP” value in data set [1] (up to 50 equiv BSP, either order of addition) is reported as “not displaced from albumin by BSP”. The “persistence in body at 48 h (biodistribution)” value in data set [2] is recorded as “persisted”. For the same compound, the “uptake into HepG2 cells, trend” value in data set [3] is “followed the same trends”. Moreover, the “reduction of tumor uptake on OATP1B3 knockdown” value in data set [4] is “approximately 40%”. The “Pearson coefficient of colocalization” value in data set [5] (1-Cl preincubated with Cys34-blocked BSA-FITC) is 0.56. The “Pearson coefficient of colocalization with BSA-FITC” value in [5] (dye 10 μM and ~1 equiv BSA-FITC, noncovalent adduct) stood at 0.65. In addition, the “time post-injection at which high contrast was observed” value in data set [6] is 48 h. Also, the “maximum TBR” value in [6] (48 h post-injection) stood at 3.5. For the same compound, the “tumor accumulation and persistence” value in [6] (up to 48 h) was “high tumor accumulation and prolonged retention”. The “reduction of tumor uptake on OATP1B3 knockdown” value in data set [7] was ~ 25%. The urinary excretion entry in data set [8] (CD-1 mice) was “Insignificant urinary excretion”. Moreover, in [8] (healthy CD-1 mice, plasma fluorescence up to 5 h), the “blood plasma (fluorescence) elimination half-life” value is 3.253 h. For the same compound, in data set [9], the “effect of BSA added to SFM on cellular uptake” value (“effect of BSA added to SFM” below) is recorded as “almost identical to those in serum” and the “effect of serum on cellular uptake” value is recorded as “suppressed”. Further, the “decrease of uptake by BSP” value in [9] (serum free media, 250 μM BSP preblock, dye 20 μM, FACS quantitation) is on record as 40−50%.

Regarding `CC1(C)C(=CC=C2CCCC(C=CC3=[N+](CCCCS(=O)(=O)[O-])c4ccccc4C3(C)C)=C2Cl)N(CCCCS(=O)(=O)[O-])c2ccccc21.[Na+]` [2-Cl], the “formation” value in data set [1] is reported as “appear to form noncovalent adducts”. In addition, the “effect of BSP on cellular uptake in SFM” value in data set [9] (serum free media) was “suppressed”. In addition, in data set [9], the “effect of BSA added to SFM” value is listed as “suppressed” and the “effect of serum on cellular uptake” value is given as “suppressed”.

`CCCN1C(=CC=C2CCCC(C=CC3=[N+](CCC)c4ccccc4C3(C)C)=C2Cl)C(C)(C)c2ccccc21.[I-]` [4-Cl]: the “formation” value in data set [10] is “implying noncovalent complexation”.

Consider `O=C1OC(c2ccc(O)c(S(=O)(=O)O)c2)(c2ccc(O)c(S(=O)(=O)O)c2)c2c(Br)c(Br)c(Br)c(Br)c21` [BSP, Bromosulfophthalein], for which the “fraction bound to albumin” value in data set [11] (after iv injection) was “more than 99%”. Further, the “unbound BSP” value in [11] (equimolar concentrations of BSP and albumin) is given as “less than 0.1%”.

For the compound `CC1(C)C(/C=C/C=C/C=C/C=C2\N(CCCCS(=O)(=O)[O-])c3ccc4ccccc4c3C2(C)C)=[N+](CCCCS(=O)(=O)[O-])c2ccc3ccccc3c21.[Na+]` [ICG], the “formation” value in data set [1] is on record as “appear to form noncovalent adducts”. In data set [9] (serum free media), the “effect of BSP on cellular uptake in SFM” value is given as “suppressed”. In addition, in [9], the “effect of BSA added to SFM” value is “suppressed” and the “effect of serum on cellular uptake” value is on record as “suppressed”.
